KCNK3 inh: human KCNK3 channel inhibition, primary screen | O14649 | CHO-KCNK3 thallium flux, FluxOR fluorescence; active compounds read low | B-score at 10 µM | 340,000 tested, 0.84% active;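 active = B-score under library mean minus 4 SD, starting fluorescence ratio at most library mean plus 5 SD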;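 also: more negative B-score means stronger inhibition of thallium flux through KCNK3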
KCNQ1 act: potentiators or activators of human KCNQ1 potassium channel; 310,000 tested, 0.35% active; CHO-K1 KCNQ1, thallium flux FluxOR fluorescence; active compounds read high; B-score at 10 µM; P51787; AID 2648;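 active = fluorescence ratio B-score, a plate-corrected score, at least three library SD, with initial intensity B-score within 5 SD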
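Test system: CHO-K1 cells stably expressing KCNQ1 / Medium: assay buffer / Also added: depolarizing K+/Tl+ stimulus, K2SO4 and Tl2SO4 each 12.5 mM in 5x stock / Incubation: 90 min dye loading and 20 min compound exposure, both at room temperature / Signal: thallium influx via FluxOR fluorescence, kinetic imaging / Evaluation: B score of baseline-normalized fluorescence ratio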
KCNQ1 inh: blocks the human KCNQ1 potassium channel; B-score at 10 µM; P51787; 310,000 tested, 1.3% active; CHO-K1 KCNQ1, FluxOR thallium flux fluorescence; active compounds read high;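 active = compounds whose thallium flux B-score, printed positive for inhibition, exceeds three library SD while starting fluorescence stays within three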;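 also: channel opened by potassium depolarization with thallium stimulus after 20 min compound exposure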
hERG protect: hERG (human) protection from proarrhythmic block; Q12809; CHO-hERG, FluxOR thallium flux, dofetilide IC70 present; activation (rescue from dofetilide block), less the hit threshold, % at 10 µM; 310,000 tested, 0.51% active; AID 1511;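 active = activation above the mean of controls blocked by dofetilide plus 5 SD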;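 also: thallium influx through hERG after potassium depolarization seen as dye fluorescence rise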
KCNK9 inh: human KCNK9 channel inhibition | HEK293 KCNK9, FluxOR thallium flux fluorescence; active compounds read low | B-score at 10 µM | 310,000 tested, 1.2% active | AID 488922;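 active = ratio B-score over 3 SD below the library mean, with starting fluorescence within 5 SD of its mean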;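 also: negative B-score means less thallium flux so channel inhibition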
KCNK3 confirm: human KCNK3 channel inhibition, confirmation assay; shares compounds with KCNK3 inh; CHO-KCNK3 thallium flux, FluxOR fluorescence; 0% buffer, 100% carvedilol maximal block; ratio percent of control, % at 10 µM; 2,400 tested, 99% active; AID 651638;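 active = ratio percent of control, averaged over triplicates, above buffer control mean plus 5 SD, cut at about 64% in these data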;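 also: ratio is the fluorescence rise from min to max over baseline after thallium stimulus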
KCNK3 uninduced: KCNK3 inhibitor counter-screen hit in non-induced cells | shares compounds with KCNK3 inh | non-induced KCNK3 parental cells, FluxOR thallium flux; active compounds read low | 2,400 tested, 40% active | thallium flux ratio (lower = more inhibition) at 10 µM;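 active = thallium flux ratio, averaged over three wells, more than 5 SD below the buffer control mean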;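 also: host cells are CHO cells without KCNK3 induction; ratio is peak minus trough fluorescence over baseline then normalized to buffer controls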
* = called active by the depositor; i = inactive; . = no result given. Rows were chosen to be rich in hits. Some 3.1% of all compounds tested hit in one or more screens of this group.

SMILES | KCNK3 inh | KCNQ1 act | KCNQ1 inh | hERG protect | KCNK9 inh | KCNK3 confirm | KCNK3 uninduced
O=C(Nc1ccc(N2CCCC2)cc1)c1cccc(-c2cc3ccccc3oc2=O)c1 | -10* | i | i | -7 | i | 84* | i
Cc1ccc(S(=O)(=O)N(CC(=O)N2CCC(C)CC2)c2cccc(C)c2)cc1 | i | i | i | -7 | i | . | .
Cc1ccc(CN(C)C(=O)c2ccccc2Sc2ccccc2C#N)cc1 | i | i | i | -14 | i | . | .
CCOc1ccccc1N1CCN(Cc2ccc(OC)c(OC)c2OC)CC1 | i | i | i | -10 | i | . | .
CC(=O)Nc1ccccc1OCCOc1ccc(Br)cc1 | -12* | i | i | -3 | i | 99* | i
Clc1ccc(-c2cnnc(-c3ccccn3)n2)cc1 | i | . | . | . | . | . | .
NC(=O)c1ccccc1OCCOc1ccc(Br)cc1 | i | i | i | -1 | i | . | .
Cc1nn(C)c(C)c1S(=O)(=O)N(CC(=O)NCCCN1CCC(C)CC1)c1ccc(C(C)C)cc1 | i | i | i | -9 | i | . | .
COc1ccc(OC)c(-c2csc(NC(=O)Cc3ccc(F)cc3)n2)c1 | -11* | i | i | -3 | i | 114* | i
CN(Cc1cn(C)nc1-c1ccc(Oc2ccccc2)cc1)Cc1cnc2ccccn12 | -9.4* | i | 7* | -36 | -7* | 131* | 0.13*
Cn1cccc1C1C=C(c2ccc(C(C)(C)C)cc2)Nc2ncnn21 (stereo not given) | -9.1* | i | i | -18 | i | 111* | i
COc1ccccc1N1CCN(C(=O)COc2ccc(Cl)cc2Br)CC1 | i | i | i | -7 | i | . | .
CC(C)(C)c1ccc(-c2nnc(SCC(=O)Nc3sc4c(c3C#N)CCCC4)o2)cc1 | i | i | i | -5 | i | . | .
Cc1cccc(C)c1OCC(=O)Nc1ccccc1N1CCCCC1 | -9.3* | i | i | -21 | -7.6* | 114* | i
Cc1cccc(-n2c(SCC(=O)Nc3nnc(C)s3)nnc2-c2ccoc2C)c1 | -14* | i | i | -3 | i | 66* | 0.16*
Cc1nc(C(=O)Nc2cccc(Cl)c2)nn1-c1cc(OC(C)C)c(Cl)cc1Cl | -8.9* | i | i | -11 | i | 96* | i
CN(C)c1nc2c(c(=O)n(C)c(=O)n2C)n1Cc1ccccc1 | i | i | i | -12 | i | . | .
CC(C)=CCc1c(O)ccc2c1OC(c1ccc(O)c(O)c1)CC2=O (stereo not given) | -12* | i | i | -38 | -6.6* | 138* | 0.12*
O=C(Nc1ccc(Cl)cc1)N(Cc1cccs1)Cc1cccs1 | -12* | i | i | -4 | i | 130* | i
COc1cc(/C=C/C(=O)OCC(=O)NC(=O)C2COc3ccccc3O2)ccc1OC(F)F (stereo not given) | i | . | . | . | . | . | .
CN1CCSc2ccc(C(=O)NCc3cccc(Br)c3)cc21 | -14* | i | i | -14 | i | 120* | 0.16*
Cc1c(CCOC(=O)CC23CC4CC(CC(C4)C2)C3)sc[n+]1CC(=O)c1ccc(Br)cc1 | -10* | i | 6* | -33 | i | 119* | i
COc1ccccc1N1CCN(CCCNC(=O)Cn2ncc3c([nH]c4ccccc43)c2=O)CC1 | i | i | i | -12 | i | . | .
CCN(CC(=O)NCc1ccc(F)cc1)C(=O)CN1CCN(c2ccc(OC)cc2)CC1 | i | i | i | -7 | i | . | .
CC(=O)Nc1ccc(NC(=O)CCCn2cnc3ccccc3c2=O)cc1 | i | i | i | -6 | i | . | .
Clc1ccc(C[n+]2cc(-c3ccccc3)n3c2CCCCC3)c(Cl)c1 | i | i | i | -21 | i | . | .
COc1cc(F)c(C2=CC(=O)C[C@H](c3ccc(Cl)cc3)C2)cc1F | i | . | . | . | . | . | .
